In ChEMBL document CHEMBL1126758, “Synthesis and structure-activity studies of a series of spirooxazolidine-2,4-diones: 4-oxa analogues of the muscarinic agonist 2-ethyl-8-methyl-2,8-diazaspiro[4.5]decane-1,3-dione” (J Med Chem, 1993):
Positions count from the first letter of the chain named.

Columns and labels:
[1] = Minimum dose required for subcutaneous administration to improve scopolamine-induced impairment of passive avoidance task in mouse(anti-amnesic effect)
[2] = target: T1, Muscarinic acetylcholine receptor M1 (Rattus norvegicus, UniProt P08482); assay: Displacement of [3H]pirenzepine from rat cortex membrane expressing muscarinic M1 receptor
T1 sequence (P08482 whole entry): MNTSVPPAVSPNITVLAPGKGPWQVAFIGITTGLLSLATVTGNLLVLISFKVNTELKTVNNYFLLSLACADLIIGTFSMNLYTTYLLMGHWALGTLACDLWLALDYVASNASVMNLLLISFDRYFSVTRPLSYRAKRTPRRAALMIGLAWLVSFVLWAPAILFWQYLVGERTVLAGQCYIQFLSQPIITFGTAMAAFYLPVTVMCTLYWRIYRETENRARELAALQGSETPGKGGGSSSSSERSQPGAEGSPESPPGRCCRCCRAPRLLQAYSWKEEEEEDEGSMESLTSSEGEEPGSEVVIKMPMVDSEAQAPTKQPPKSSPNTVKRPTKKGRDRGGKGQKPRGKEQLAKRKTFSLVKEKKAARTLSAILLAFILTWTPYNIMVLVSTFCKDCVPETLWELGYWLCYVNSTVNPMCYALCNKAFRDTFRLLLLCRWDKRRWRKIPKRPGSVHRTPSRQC
Summary of the method: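 M1 binding: male Wistar rat cerebral cortex membranes were resuspended in 8.3 mM Tris-HCl with 1.25 mM MnCl2, pH 7.4. Membranes (250 μg protein) were incubated with about 1.0 nM [3H]pirenzepine for 60 min at 25 °C. Atropine 10 μM defined nonspecific binding. Bound radioactivity was collected by filtration and counted by scintillation. IC50 came from logit-log analysis, converted by Cheng-Prusoff to Ki; single experiment in triplicate.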

[3] = target: T2, Muscarinic acetylcholine receptor M1 (Rattus norvegicus) (UniProt P08482); assay: Compound was tested for percent inhibition against displacement of [3H]pirenzepine from rat cortex membrane expressing muscarinic M1 receptor at 10^-6 M
T2 sequence (whole entry): T1 sequence (P08482 whole entry)

[4] = test system: Muscarinic acetylcholine receptors M1 & M2 (Rattus norvegicus); assay: The ratio of Ki for M2 receptor to the Ki for M1 receptor was determined
Rattus norvegicus [5] = assay: Increase in blood pressure of pithed rats after intravenous administration at 3 mg/kg; format: functional
Summary of the method: (§1)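 Male Wistar rats (ca. 200–300 g) were ether-anesthetized, tracheally catheterized, pithed with a steel rod and ventilated with room air. Drugs were given iv via the left femoral vein. Arterial pressure was recorded from the left common carotid artery, with body temperature held at 37 °C.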

[6] = target: T3, Muscarinic acetylcholine receptor M2 (Rattus norvegicus, UniProt P10980); assay: Tested against muscarinic M2 receptor by displacement of [3H]quinuclidinyl benzilate from rat cerebellum membrane; format: tissue-based
T3 sequence (P10980 whole entry): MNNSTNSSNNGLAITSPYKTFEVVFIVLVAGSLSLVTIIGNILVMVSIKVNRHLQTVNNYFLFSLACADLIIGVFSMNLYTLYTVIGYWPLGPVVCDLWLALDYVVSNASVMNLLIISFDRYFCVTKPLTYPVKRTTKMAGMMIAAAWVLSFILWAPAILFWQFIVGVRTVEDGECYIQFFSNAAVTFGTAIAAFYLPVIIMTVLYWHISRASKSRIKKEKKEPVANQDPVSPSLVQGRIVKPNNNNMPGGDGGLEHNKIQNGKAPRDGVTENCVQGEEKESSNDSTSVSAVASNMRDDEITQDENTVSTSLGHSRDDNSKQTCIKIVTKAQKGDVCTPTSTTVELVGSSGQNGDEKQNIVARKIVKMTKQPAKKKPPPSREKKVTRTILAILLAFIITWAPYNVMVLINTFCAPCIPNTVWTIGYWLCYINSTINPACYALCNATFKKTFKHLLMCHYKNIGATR
Summary of the method: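 M2 binding: male Wistar rat cerebellum membranes (150 μg protein) were incubated with 0.06 nM [3H]QNB in 50 mM Na+/K+ phosphate, pH 7.4, for 60 min at 25 °C. Atropine 10 μM defined nonspecific binding. Bound radioactivity was collected by filtration and counted by scintillation. Ki came from logit-log IC50 with Cheng-Prusoff correction; single experiment in triplicate, with 95% confidence intervals.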

Mus musculus [7] = assay: Dose required to reduce the rectal temperature (hypothermia) by 2 degree Celsius was determined in vivo in mice; format: functional
Summary of the method: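 Rectal temperature of male ICR mice was taken with a thermoprobe before and 30 min after sc dosing. Dosing started at 30 mg/kg and fell by thirds until a drop over 2 °C no longer occurred, giving ED Δ2°C. Each dose group had 3-6 mice.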

Mus musculus [8] = assay: Dose producing more than 30 mg of saliva as a total amount was determined in vivo in mice; format: functional
Summary of the method: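 Male ICR mice were dosed sc, and saliva was collected at 15 and 45 min after dosing. ED30mg is the dose giving more than 30 mg total saliva. Dosing started at 30 mg/kg and fell stepwise by thirds. Each dose group had 3-6 mice.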

[9] = target: T4, Muscarinic acetylcholine receptor M2 (Mus musculus) (UniProt Q9ERZ4); assay: In vivo muscarinic effect of […] hypothermia against central M2 receptor in mice at dose under 30 mg/kg sc (2 degree Celsius); format: functional, organism-based; design: dose 30 mg/kg
T4 sequence (whole entry): T3 sequence (P10980 whole entry) with V270G, R316K, K321R, A331T, V336A
Summary of the method: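 Male ICR mice given test compound subcutaneously. Rectal temperature taken by thermoprobe before dosing and 30 min after. ED for a 2 °C fall was found by starting at 30 mg/kg and lowering each dose to one-third of the previous until no drop over 2 °C was seen. 3-6 mice per dose group.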

[10] = target: T3, Muscarinic acetylcholine receptor M2; assay: Compound tested in vitro for displacement of [3H]quinuclidinyl benzilate from rat cerebellum membrane expressing muscarinic M2 receptor; format: tissue-based
Summary of the method: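 Male Wistar rat cerebellum homogenised in 0.32 M sucrose, spun at 900g then 11500g (4 °C), pellet washed in 5 mM Tris-HCl pH 7.4, stored -80 °C. Incubation in 50 mM Na+/K+ phosphate pH 7.4 with 0.06 nM [3H]QNB and 150 μg protein, 60 min at 25 °C. Nonspecific binding with 10 μM atropine. Filtration, scintillation counting. Triplicate, single experiment. Logit-log IC50 converted to Ki by Cheng-Prusoff.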

Mus musculus [11] = assay: Dose sc producing more than 30 mg of saliva as a total amount was determined in vivo in mice; format: functional
Summary of the method: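 Male ICR mice given test compound subcutaneously. Saliva collected at 15 and 45 min after dosing. ED30mg is the dose giving more than 30 mg total saliva. Start at 30 mg/kg, then lower each dose to one-third of the previous until the criterion fails. 3-6 mice per dose group.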

Rattus norvegicus [12] = assay: Increase in blood pressure of pithed rats after intravenous administration at 0.1 mg/kg; format: functional
Summary of the method: as §1

| SMILES | MED [1] [mg/kg] | Ki [2] [µM] | inhibition [3] [%] | also measured |
| --- | --- | --- | --- | --- |
| COC(=O)CN1C(=O)OC2(CCN(C)CC2)C1=O |  | > 10 | 40 |  |
| CN1CCC2(CC1)OC(=O)N(C)C2=O | > 30 | 16 |  |  |
| CCN1C(=O)C2(CCN(C)CC2)OC1=S |  | 0.89 |  | ED delta [9]: 30 mg/kg; Ki [10]: 4.3 µM; ED30 (Mus musculus [11]): 30 mg/kg |
| CCN1C(=O)OC2(CCCN(C)C2)C1=O (configuration not stated) | > 30 | > 10 |  |  |
| CN1CCC2(CC1)OC(=O)NC2=O | > 30 | > 10 | 0 |  |
| CN1CCC2(CC1)OC(=O)N(CC(N)=O)C2=O | > 30 | > 10 | 36 |  |
| C=CCN1C(=O)OC2(CCN(C)CC2)C1=O | > 30 | 5.1 |  |  |
| CN1CCC2(CC1)OC(=S)NC2=O | 30 | > 10 | 0 |  |
| CN1CCC2(CC1)OC(=S)N(C(C)(C)C)C2=O.Cl |  | 0.21 |  | ED delta [9]: 30 mg/kg; Ki [10]: 2.1 µM; ED30 (Mus musculus [11]): > 30 mg/kg |
| CCN1C(=O)OC2(CCN(C)C2)C1=O (configuration not stated) | > 30 | > 10 |  |  |
| CN1CCC2(CC1)OC(=S)N(c1ccccc1)C2=O |  | 4 |  |  |

The next lines start with results.

| MED [1] [mg/kg] | Ki [2] [µM] | inhibition [3] [%] | SMILES | also measured |
| --- | --- | --- | --- | --- |
| > 30 | 6.4 |  | COC(=O)CCCN1C(=O)OC2(CCN(C)CC2)C1=O |  |
| 0.3 | 5 |  | CCN1C(=O)OC2(CCN(C)CC2)C1=O.Cl | M2/M1 Index [4]: 1.5; BP (Rattus norvegicus [5]): 24 mmHg; Ki [6]: 7.8 µM; ED delta (Mus musculus [7]): >30 mg/kg; ED30 (Mus musculus [8]): 30 mg/kg |
| > 30 | > 10 | 0 | CCN1C(=O)OC2(CCN(CC#CCOC(=O)Nc3cccc(Cl)c3)CC2)C1=O |  |
| 0.3 | 7.8 |  | CCN1C(=O)OC2(CCNCC2)C1=O.Cl | ED delta (Mus musculus [7]): >30 mg/kg; ED30 (Mus musculus [8]): > 30 mg/kg |
| 30 | > 10 | 0 | CCN1C(=O)OC2(CCN(CCCC(=O)OC)CC2)C1=O |  |
|  | > 10 | 2 | CCN1C(=O)OC2(CCN(Cc3ccccc3)CC2)C1=O |  |
| > 30 | > 10 | 10 | CN1CCC2(CC1)OC(=O)N(CCN1CCOCC1)C2=O |  |
| 0.1 | 0.46 |  | Br.CCN1C(=O)CC2(CCN(C)CC2)C1=O | M2/M1 Index [4]: 2.1; Ki [10]: 0.97 µM; ED30 (Mus musculus [11]): 0.5 mg/kg; BP (Rattus norvegicus [12]): 12 mmHg; ED delta (Mus musculus [7]): 1 mg/kg |
| 0.3 | 12 |  | CN1CCC2(CC1)OC(=O)N(c1cccc(Cl)c1)C2=O |  |
|  | 1.5 |  | CN1CCC2(CC1)OC(=O)N(C(C)(C)C)C2=O |  |
